Assays:
[1] = Cytotoxicity against human HeLa-APL cells after 48 hrs by SRB assay; format: functional
How it was run: (§1)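 Cells grown in RPMI 1640 with 10% FBS and penicillin/streptomycin at 37 °C and 5% CO₂, trypsinized, then seeded at 5 × 10³/well. After 18 h drug-free attachment, samples in DMSO/EtOH/PBS (0.5:0.5:99) were added for 48 h continuous exposure. Cells were fixed with cold TCA (1 h, 4 °C) and stained with SRB (10 min). Tris-solubilized stain read at 490 nm. Triplicate wells, mean ± SD; GI₅₀ derived.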

[2] = system: SK-BR-3; test: Cytotoxicity against human SKBR3 cells after 48 hrs by SRB assay; format: functional; settings: SK-BR-3, 48 h; for CC50: read-out: LC50 (the source's name); how it was run: as §1
[3] = system: LoVo; test: Cytotoxicity against human doxorubicin resistant LoVo cells after 48 hrs by SRB assay; format: functional; settings: for CC50: read-out: LC50 (the source's name); how it was run: as §1
[4] = system: SK-MEL-28; test: Cytotoxicity against human SK-MEL-28 cells after 48 hrs by SRB assay; format: functional, cell-based; settings: Homo sapiens, SK-MEL-28, 48 h; for CC50: read-out: LC50 (the source's name); how it was run: as §1
[5] = Cytotoxicity against human IGROV cells after 48 hrs by SRB assay; format: functional; settings: for CC50: read-out: LC50 (the source's name); how it was run: as §1
[6] = system: HT-29; test: Cytotoxicity against human HT29 cells after 48 hrs by SRB assay; format: functional, cell-based; settings: Homo sapiens, HT-29, 48 h; for CC50: read-out: LC50 (the source's name); how it was run: as §1
[7] = system: PANC-1; test: Cytotoxicity against human PANC1 cells after 48 hrs by SRB assay; format: functional; settings: PANC-1, 48 h; for CC50: read-out: LC50 (the source's name); how it was run: as §1
[8] = system: A549; test: Cytotoxicity against human A549 cells after 48 hrs by SRB assay; format: functional, cell-based; settings: Homo sapiens, A549, 48 h; for GI50: read-out: GI50; how it was run: as §1
[9] = system: DU-145; test: Cytotoxicity against human DU145 cells after 48 hrs by SRB assay; format: functional, cell-based; settings: Homo sapiens, DU-145, 48 h; for GI50: read-out: GI50; for CC50: read-out: LC50 (the source's name); how it was run: as §1
[10] = Cytotoxicity against human IGROV-ET cells after 48 hrs by SRB assay; format: functional; settings: for CC50: read-out: LC50 (the source's name); how it was run: as §1
[11] = system: K562; test: Cytotoxicity against human K562 cells after 48 hrs by SRB assay; format: functional; settings: K562, 48 h; for CC50: read-out: LC50 (the source's name); how it was run: as §1
[12] = system: LoVo; test: Cytotoxicity against human LoVo cells after 48 hrs by SRB assay; format: functional; settings: for CC50: read-out: LC50 (the source's name)
[13] = system: HeLa; test: Cytotoxicity against human HeLa cells after 48 hrs by SRB assay; format: functional; settings: for CC50: read-out: LC50 (the source's name); how it was run: as §1

## C/C=C1\NC(=O)[C@@H]2C[C@@H]3CCCC[C@@H]3N2C(=O)[C@@H](C(C)C)NC(=O)[C@@H]([C@H](C)CC)NC(=O)[C@H](NC(=O)[C@H](NC(=O)[C@H](CCCN)NC(=O)[C@H]2CCCN2C(=O)[C@H](NC(=O)[C@@H](NC(=O)[C@@H](NC(=O)[C@H](NC(=O)CC[C@@H](C)CC)C(C)C)[C@@H](C)O)C(C)C)C(C)C)[C@H](C)CC)[C@H](C)OC(=O)[C@H](C(C)C)NC1=O
[1]
  GI50: 1260 nM
  LC50 (concentration giving 50% net cell kill): 1000 nM
  TGI: 1120 nM
[2]
  TGI: 887 nM
  CC50: 138 nM
[2]; read-out: GI50
  GI50: 700 nM
[3]
  GI50: 358 nM
  TGI: 433 nM
  CC50: 527 nM
[4]
  TGI: 1140 nM
  CC50: 1120 nM
[4]; read-out: GI50
  GI50: 1150 nM
[5]
  GI50: 871 nM
  CC50: 582 nM
[5]; read-out: GI50
  GI50: 1820 nM
[6]
  CC50: 677 nM
[7]
  GI50: 2580 nM
  TGI: 3670 nM
  CC50: 2000 nM
[8]
  LC50: 1070 nM
  TGI: 1250 nM
  GI50: 1460 nM
[9]
  TGI: 1250 nM
  GI50: 1460 nM
  CC50: 1070 nM
[10]
  GI50: 827 nM
  CC50: 507 nM
[10]; read-out: GI50
  GI50: 1590 nM
[11]
  GI50: 4750 nM
  TGI: 4040 nM
  CC50: 2670 nM
[12]
  GI50: 1210 nM
  TGI: 1920 nM
  CC50: 2420 nM
[13]
  GI50: 1560 nM
  TGI: 1270 nM
  CC50: 1050 nM

## C/C=C1\NC(=O)[C@H](Cc2ccccc2)NC(=O)[C@@H](C(C)C)NC(=O)[C@@H]([C@H](C)CC)NC(=O)[C@H](NC(=O)[C@H](NC(=O)[C@H](CCCNC(=O)CCOCCOCCNC(=O)OCC2c3ccccc3-c3ccccc32)NC(=O)[C@H]2CCCN2C(=O)[C@H](NC(=O)[C@@H](NC(=O)[C@@H](NC(=O)[C@H](NC(=O)CCCC(C)C)C(C)C)[C@@H](C)O)C(C)C)C(C)C)[C@H](C)CC)[C@H](C)OC(=O)[C@H](C(C)C)NC1=O
[1]
  GI50: 53.8 nM
  LC50 (concentration giving 50% net cell kill): 528 nM
  TGI: 89.7 nM
[2]
  GI50: 53.4 nM
  CC50: 392 nM
[2]; read-out: GI50
  GI50: 39.6 nM
[3]
  GI50: 199 nM
  TGI: 179 nM
  CC50: 238 nM
[4]
  GI50: 840 nM
  CC50: 10.3 nM
[4]; read-out: GI50
  GI50: 68.4 nM
[5]
  GI50: 79.9 nM
  CC50: 404 nM
[5]; read-out: GI50
  GI50: 36.1 nM
[6]
  GI50: 85.3 nM
  TGI: 117 nM
  CC50: 263 nM
[7]
  CC50: 141 nM
[8]
  LC50: 32 nM
[9]
  TGI: 15.7 nM
  GI50: 16.4 nM
  CC50: 557 nM
[10]
  CC50: 216 nM
[11]
  CC50: 15.4 nM
[12]
  GI50: 44.3 nM
  TGI: 61.7 nM
  CC50: 43.2 nM
[13]
  GI50: 56.4 nM
  TGI: 119 nM
  CC50: 767 nM

## C/C=C1\NC(=O)[C@H](Cc2ccccc2)N(C)C(=O)[C@@H](C(C)C)NC(=O)[C@@H]([C@H](C)CC)NC(=O)[C@H](NC(=O)[C@H](NC(=O)[C@H](CCCN)NC(=O)[C@H]2CCCN2C(=O)[C@H](NC(=O)[C@@H](NC(=O)[C@@H](NC(=O)[C@H](NC(=O)CC[C@@H](C)CC)C(C)C)[C@@H](C)O)C(C)C)C(C)C)[C@H](C)CC)[C@H](C)OC(=O)[C@H](C(C)C)NC1=O
[1]
  GI50: 1110 nM
  LC50 (concentration giving 50% net cell kill): 936 nM
  TGI: 1020 nM
[2]
  TGI: 286 nM
  CC50: 76.8 nM
[2]; read-out: GI50
  GI50: 324 nM
[3]
  GI50: 318 nM
  TGI: 311 nM
  CC50: 305 nM
[4]
  TGI: 1270 nM
  CC50: 1190 nM
[4]; read-out: GI50
  GI50: 1350 nM
[5]
  GI50: 596 nM
  CC50: 493 nM
[5]; read-out: GI50
  GI50: 862 nM
[6]
  GI50: 274 nM
  TGI: 236 nM
  CC50: 220 nM
[7]
  GI50: 1920 nM
  TGI: 2100 nM
  CC50: 2000 nM
[8]
  LC50: 999 nM
  TGI: 1130 nM
  GI50: 1300 nM
[9]
  TGI: 1130 nM
  GI50: 1230 nM
  CC50: 1030 nM
[10]
  GI50: 642 nM
  CC50: 451 nM
[10]; read-out: GI50
  GI50: 999 nM
[11]
  GI50: 2140 nM
  TGI: 1730 nM
  CC50: 1410 nM
[12]
  GI50: 386 nM
  TGI: 431 nM
  CC50: 486 nM
[13]
  GI50: 528 nM
  TGI: 766 nM
  CC50: 781 nM
